# In the library only some 4% were active in any assay of this set; here they are far more common.
# FN deposit inh – fibronectin deposition inhibition; inhibition, % at 12.6 µM; 0.086% of 350,000 active; AH1F fibroblasts, Alexa488-fibronectin deposition fluorescence, overnight; AID 743247;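 active means mean inhibition across replicates of 30% or more, regardless of how many single replicates reach that level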;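 further: positive control wells lacked labelled fibronectin entirely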
#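 Measured by – fluorescence 485/525 nm · System – AH1F fibroblast monolayer, labelled fibronectin deposition · Amount – 10000 cells per well · Buffer or medium – serum-reduced DMEM (2% serum) · Doses – single dose, pinned · Also added – fluorescent fibronectin at 24 nM final · Schedule – 1 h cell attachment, overnight exposure to compound and label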
# SIRT5 inh – sirtuin-5 (human) deacylase inhibition. Purified SirT5, succinyl-peptide AMC, trypsin-coupled fluorescence. Q9NXA8. 1.1% of 330,000 active. inhibition, % at 15 µM. AID 652115; in the data active means inhibition above about 15%
# Ecoli rRNA inh – selective bacterial rRNA inhibition in E. coli; AID 720706; E. coli WT GFP vs humanized-ribosome RFP mutants, fluorescence, 24 h; hits give low values; DMSO median 0, no signal -100; 1.6% of 350,000 active; GFP signal change (wild-type ribosome), % (concentration not given with the values);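 active means significant combined selectivity score with lowered wild-type GFP, culture density cut under 30%, mutant RFP and density less affected; inactive means any of these conditions unmet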
# C2C12 statin – suppression of simvastatin myotoxicity; C2C12 myotubes + simvastatin, ATP luminescence, 48 h; scaled: DMSO 0, geranylgeraniol control 100; 0.78% of 330,000 active; rescue of ATP level, % at 7.49 µM;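 active means mean ATP rescue above about 67%, or every replicate alone reaching that limit, limit read from the data, passing the limit was not always enough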;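 further: myotubes were challenged with 10 µM simvastatin during compound exposure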
# FGF22 binding – shifts melting point of recombinant human FGF22; recombinant FGF22 thermal shift, SYPRO orange fluorescence; percent of sucrose octasulfate shift, DMSO zero; Q9HCT0; activity (Tm shift, normalised), % at 9.99 µM; 1.5% of 340,000 active; AID 651658;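 active means mean Tm shift, scaled 0 neutral to 100 positive control, at about 1.3% or above, every replicate too, limit read from the data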
# Target sequence (Q9HCT0 whole entry, looked up): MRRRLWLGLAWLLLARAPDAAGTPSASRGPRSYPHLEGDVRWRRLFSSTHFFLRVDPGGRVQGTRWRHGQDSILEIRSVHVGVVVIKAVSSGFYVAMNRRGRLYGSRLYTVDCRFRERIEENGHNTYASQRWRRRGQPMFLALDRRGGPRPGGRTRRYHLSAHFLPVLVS
# E-selectin induc – E-selectin induction on HUVECs; AID 686992; HUVEC E-selectin immunofluorescence imaging; normalized: neutral wells 0, TNF-alpha wells 100; activation, % at 7.58 µM; 0.37% of 260,000 active;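 active means mean E-selectin-positive cell signal at least 10% of the positive control, reached in at least 60% of replicates, without over 20% cell loss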
#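 System: HUVEC / Compound: single concentration / Signal: immunofluorescence imaging / Read-out: percent E-selectin-positive cells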
# * = called active by the depositor; ? = inconclusive; . = no result given.
SMILES,FN deposit inh,SIRT5 inh,Ecoli rRNA inh,C2C12 statin,FGF22 binding,E-selectin induc
CCN(CC)S(=O)(=O)c1cccc(-c2nnc(SCC(=O)NCCC3=CCCCC3)n2N)c1,10,.,.,124*,.,.
Cc1ccc(S(=O)(=O)Nc2ccc3cn[nH]c3c2)cc1C,6,.,-13,-10,44*,0
COCC(=O)N(C)C[C@@H]1Oc2cc(C3=CCCCC3)ccc2S(=O)(=O)N([C@H](C)CO)C[C@@H]1C,.,-2,0,-6,0,0
CO[C@@H](CN(C)Cc1ccc2c(c1)OCO2)[C@H](C)CN(C(=O)Nc1ccc(F)cc1)[C@@H](C)CO,2,.,2,11,0,0
CC1(C)CN=C(c2ccccc2)NC1,2,.,2,3,43*,0
Cc1[nH]c(SCC(=O)Nc2cc(S(C)(=O)=O)ccc2Cl)nc1Cc1ccccc1,8,-3,-22*,1,0,2
Cc1ccccc1NS(=O)(=O)c1ccc2[nH]c(=O)[nH]c2c1,9,-2,-2,.,43*,.
CC(NC(=O)COC(=O)C1CCN(c2ccc(C(F)(F)F)cn2)CC1)c1ccc(Br)cc1 (stereo not given),-18,-4,-24*,.,0,.
O=C(NC1CCCCC1)N[C@H]1CC[C@@H](CC(=O)N2CCOCC2)O[C@H]1CO,5,-1,1,0,0,1
O=C(O)CCCc1ccc2ccc3cccc4ccc1c2c34,6,0,-10,1,-1,0
COc1ccc(S(=O)(=O)N(C)C[C@@H]2OCCCC[C@H](C)Oc3ccc(NC(=O)CCCN(C)C)cc3C(=O)N([C@@H](C)CO)C[C@H]2C)cc1,.,0,2,.,-1,0
COCCNC(=O)[C@H]1[C@H](CO)[C@H]2Cn3c(cccc3=O)[C@H]2N1Cc1ccccc1OC,.,-5,-2,.,.,0
CO[C@H]1CN(C)C(=O)c2ccc(NS(=O)(=O)c3ccccc3C)cc2OC[C@@H](C)N(C)C[C@@H]1C,.,-3,0,8,0,0
COCCCNC(=S)NC1CC2CCC(C1)N2Cc1ccccc1 (stereo not given),-7,-3,15,.,43*,1
COC(=O)c1ccc2nc(-c3ccc(C)cc3)c(Cc3ccccc3)n2c1,0,24*,6,.,0,0
CCS(=O)(=O)c1nc(S(=O)(=O)c2ccc(Cl)cc2)c(NCCCN2CCOCC2)s1,7,2,5,10,-1,.
Cc1ccc(C2=NN=C(NC(=O)CSc3nncn3C)SC2)cc1,.,1,-23*,9,1,.
CN(C)C(CNC(=O)CCNC(=O)c1ccc(Cl)cc1)c1ccco1 (stereo not given),1,24*,10,1,0,.
CCOC(=O)C1(CC2CC2)CCN(C(=O)c2ocnc2C)CC1,7,1,6,.,0,.
C[C@@H]1CN([C@H](C)CO)C(=O)c2cc(/C=C/c3ccccc3)cnc2O[C@@H]1CN(C)C(=O)Cc1cccnc1,6,-14,3,6,0,0
O=C(c1cc([N+](=O)[O-])cc([N+](=O)[O-])c1)N1CCCc2ccccc21,-2,-3,18,.,43*,.
O=C(CNC(=S)N(Cc1ccccc1F)C1CCCCC1)NCC1CCCO1 (stereo not given),6,-1,-32*,.,0,?
Cc1noc(C)c1NC(=O)N[C@@H]1CC[C@H](CC(=O)N2CCN(C)CC2)O[C@@H]1CO,-1,3,0,-17,0,0
C1CCCCCC(=NNc2nn[nH]n2)CCCCC1,4,.,20,0,0,67*
C[C@@H]1CN([C@@H](C)CO)C(=O)c2c(c3ccccc3n2C)-c2ccccc2CO[C@H]1CN(C)Cc1ccc(-c2ccccc2)cc1,12,4,-1,.,0,-1
